Test results taken from ChEMBL document CHEMBL2169861, “Synthesis and biological evaluation of novel unsaturated carboxysteroids as human 5α-reductase inhibitors: a legitimate approach” (Eur J Med Chem, 2012).
pIC50: −log10 of the molar value.

Experiments:
[1] = target: T1, 3-oxo-5-alpha-steroid 4-dehydrogenase 2 (Homo sapiens, UniProt P31213); assay: Inhibition of human type-2 5-alpha reductase expressed in HEK293 cells using [3H]-androstenedione as substrate after 30 mins by HPLC analysis; assay type: cell-based
T1 sequence (P31213 whole entry): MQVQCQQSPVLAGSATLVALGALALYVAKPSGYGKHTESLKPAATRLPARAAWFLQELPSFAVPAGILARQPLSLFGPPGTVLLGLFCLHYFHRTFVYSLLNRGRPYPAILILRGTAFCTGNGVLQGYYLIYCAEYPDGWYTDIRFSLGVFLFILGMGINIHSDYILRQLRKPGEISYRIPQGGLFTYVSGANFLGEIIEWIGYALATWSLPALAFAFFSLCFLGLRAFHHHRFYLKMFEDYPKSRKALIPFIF
Procedure, shortened: (§1)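 Lysates of 80% confluent HEK293 cells stably expressing human type I or type II cDNA (pRcCMV), sonicated in 300 mM saccharose, 5 mM Tris-HCl, 0.1 mM EDTA. Final 500 nM androstenedione with [3H]androstenedione, NADPH-regenerating system (0.55 mM NADP, 5 mM glucose-6-phosphate, G6PDH), 2% DMSO; 30 min, 37 °C. Ether-extracted; conversion quantified by radio-HPLC on C8.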

[2] = system: Rattus norvegicus; assay: Anti-benign prostatic hyperplasia activity in Wistar rat assessed as reduction of seminal vesicle weight gain per 100 gram of body weight at 1 mg/kg, po qd for 14 days measured on day 15; assay type: functional
Procedure, shortened: (§2)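 Mature male Wistar rats, acclimatised one month, dosed orally once daily for 14 days with suspension in 0.50% carboxymethylcellulose at 5 ml/kg; vehicle controls; 5 rats/group. Killed under ether on day 15, 24 h after last dose; organs dissected free of fat and connective tissue, weighed, expressed per 100 g body weight. Mean ± SEM; one-way ANOVA with Dunnett's test.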

[3] = system: Rattus norvegicus; assay: Toxicity in Wistar rat assessed as mortality at 1 mg/kg, po qd for 14 days measured on day 15; assay type: organism-based; design: dose 1 mg/kg, route oral; conditions: in vivo, 336 h
Procedure, shortened: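 Mature male Wistar rats, acclimatised one month, dosing begun after 9 weeks. Compound suspended in 0.50% carboxymethylcellulose sodium and given orally at 5 ml/kg once daily for 14 days. Vehicle-only control group, 5 animals per group. Mortality recorded over treatment. Rats weighed and killed under ether anaesthesia on day 15, 24 h after the last dose.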

[4] = system: Rattus norvegicus; assay: Anti-benign prostatic hyperplasia activity in Wistar rat assessed as reduction of epididymis weight gain at 1 mg/kg, po qd for 14 days measured on day 15; assay type: functional; design: scale not given: the % may be the effect or the level left; procedure, shortened: as §2
[5] = system: Rattus norvegicus; assay: Anti-benign prostatic hyperplasia activity in Wistar rat assessed as reduction of vas deferens weight gain at 1 mg/kg, po qd for 14 days measured on day 15; assay type: functional; design: scale not given: the % may be the effect or the level left; procedure, shortened: as §2
[6] = system: Rattus norvegicus; assay: Anti-benign prostatic hyperplasia activity in Wistar rat assessed as reduction of ventral prostate weight gain at 1 mg/kg, po qd for 14 days measured on day 15; assay type: functional, Prostate gland; design: scale not given: the % may be the effect or the level left; procedure, shortened: as §2
[7] = system: Rattus norvegicus; assay: Anti-benign prostatic hyperplasia activity in Wistar rat assessed as reduction of body weight gain at 1 mg/kg, po qd for 14 days measured on day 15; assay type: functional; design: scale not given: the % may be the effect or the level left; procedure, shortened: as §2
[8] = system: Rattus norvegicus; assay: Anti-benign prostatic hyperplasia activity in Wistar rat assessed as reduction of dorsal prostate weight gain at 1 mg/kg, po qd for 14 days measured on day 15; assay type: functional, Prostate gland; design: scale not given: the % may be the effect or the level left; procedure, shortened: as §2
[9] = system: Rattus norvegicus; assay: Anti-benign prostatic hyperplasia activity in Wistar rat assessed as reduction of adrenal weight gain per 100 gram of body weight at 1 mg/kg, po qd for 14 days measured on day 15; assay type: functional; procedure, shortened: as §2
[10] = system: Rattus norvegicus; assay: Anti-benign prostatic hyperplasia activity in Wistar rat assessed as reduction of testis weight gain per 100 gram of body weight at 1 mg/kg, po qd for 14 days measured on day 15; assay type: functional; procedure, shortened: as §2
[11] = system: Rattus norvegicus; assay: Anti-benign prostatic hyperplasia activity in Wistar rat assessed as reduction of liver weight gain per 100 gram of body weight at 1 mg/kg, po qd for 14 days measured on day 15; assay type: functional; procedure, shortened: as §2
[12] = target: T2, 3-oxo-5-alpha-steroid 4-dehydrogenase 1 (Homo sapiens) (UniProt P18405); assay: Inhibition of human type-1 5-alpha reductase expressed in HEK293 cells using [3H]-androstenedione as substrate at 10 uM after 30 mins by HPLC analysis; assay type: cell-based; procedure, shortened: as §1
T2 sequence (whole entry): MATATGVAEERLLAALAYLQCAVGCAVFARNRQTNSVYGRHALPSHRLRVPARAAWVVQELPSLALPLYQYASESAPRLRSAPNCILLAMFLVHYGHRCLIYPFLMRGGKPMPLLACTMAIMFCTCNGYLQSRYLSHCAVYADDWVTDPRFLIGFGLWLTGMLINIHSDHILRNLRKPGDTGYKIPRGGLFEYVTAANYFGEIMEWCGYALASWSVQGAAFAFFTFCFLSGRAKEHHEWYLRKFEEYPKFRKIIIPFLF

[13] = target: T3, 3-oxo-5-alpha-steroid 4-dehydrogenase 2 (Homo sapiens) (UniProt P31213); assay: Inhibition of human type-2 5-alpha reductase expressed in HEK293 cells using [3H]-androstenedione as substrate at 10 uM after 30 mins by HPLC analysis; assay type: cell-based; procedure, shortened: as §1
T3 sequence (whole entry): T1 sequence (P31213 whole entry)

[14] = target: T3, 3-oxo-5-alpha-steroid 4-dehydrogenase 2 (Homo sapiens); assay: Inhibition of human type-2 5-alpha reductase expressed in HEK293 cells using [3H]-androstenedione as substrate at 2 uM after 30 mins by HPLC analysis; assay type: cell-based; procedure, shortened: as §1
[15] = target: T2, 3-oxo-5-alpha-steroid 4-dehydrogenase 1 (Homo sapiens); assay: Inhibition of human type-1 5-alpha reductase expressed in HEK293 cells using [3H]-androstenedione as substrate at 2 uM after 30 mins by HPLC analysis; assay type: cell-based; procedure, shortened: as §1

Compound | pIC50 [1] | Activity [2] [mg] | Activity [3] | Activity [4] [%] | Activity [5] [%] | Activity [6] [%] | Activity [7] [%] | Activity [8] [%] | Activity [9] [mg] | Activity [10] [mg] | Activity [11] [g] | inhibition [12] [%] | inhibition [13] [%] | inhibition [14] [%] | inhibition [15] [%]
CC(C)(C)NC(=O)[C@H]1CC[C@H]2[C@@H]3CC[C@H]4NC(=O)C=C[C@]4(C)[C@H]3CC[C@]12C [FINASTERIDE] | 7.52 | 105.51 | Non-toxic | 14.4 | 14.45 | 44.76 | 8.032 | 45.32 | 16.575 | 1058.022 | 3.5097 | – | – | – | –
C[C@]12CC[C@H]3[C@@H](CC=C4C=C(C#N)CC[C@@H]43)[C@@H]1CCC2=O | – | – | – | – | – | – | – | – | – | – | – | 0 | 1.2 | – | –
C=CCN1C(=O)CC[C@H]2[C@@H]3CC=C4C=C(C#N)CC[C@]4(C)[C@H]3CC[C@@]21C | – | – | – | – | – | – | – | – | – | – | – | 20.8 | 3.3 | – | –
C=CCN1C(=O)CC[C@H]2[C@@H]3CC=C4C=C(C(=O)O)CC[C@]4(C)[C@H]3CC[C@@]21C | 7.14 | 149.399 | Non-toxic | 24.75 | 27.89 | 35.34 | 7.518 | 31.25 | 17.967 | 1094.935 | 3.168 | 0.4 | 100 | 99.7 | –
C[C@]12CCC(Br)=CC1=CC[C@@H]1[C@@H]2CC[C@]2(C)NC(=O)CC[C@@H]12 | – | – | – | – | – | – | – | – | – | – | – | 34.5 | 45.6 | – | –
C[C@]12CCC(C#N)=CC1=CC[C@@H]1[C@@H]2CC[C@@]2(C)[C@H]1CCC(=O)N2Cc1ccccc1 | – | – | – | – | – | – | – | – | – | – | – | 0 | 34.7 | – | –
C[C@]12CCC(C#N)=CC1=CC[C@@H]1[C@@H]2CC[C@]2(C)NC(=O)CC[C@@H]12 | – | – | – | – | – | – | – | – | – | – | – | 27.6 | 9.9 | – | –
C[C@]12CCC(C(=O)O)=CC1=CC[C@@H]1[C@@H]2CC[C@]2(C)NC(=O)CC[C@@H]12 | – | 186.102 | Non-toxic | 13.98 | 26.33 | 27.33 | 8.323 | 46.5 | 13.973 | 993.729 | 2.713 | 0 | 62.9 | – | –
CCN1C(=O)CC[C@H]2[C@@H]3CC=C4C=C(C#N)CC[C@]4(C)[C@H]3CC[C@@]21C | – | – | – | – | – | – | – | – | – | – | – | 56.1 | 48.9 | – | –
CN1C(=O)CC[C@H]2[C@@H]3CC=C4C=C(C(=O)O)CC[C@]4(C)[C@H]3CC[C@@]21C | 7.27 | 126.262 | Non-toxic | 31.75 | 29.36 | 39.5 | 6.517 | 39.96 | 12.464 | 956.392 | 3.224 | 18.9 | 100 | 99 | –
CC(=O)N1C(=O)CC[C@H]2[C@@H]3CC=C4C=C(C#N)CC[C@]4(C)[C@H]3CC[C@@]21C | – | – | – | – | – | – | – | – | – | – | – | 2.2 | 23.2 | – | –
CN1C(=O)CC[C@H]2[C@@H]3CC=C4C=C(C#N)CC[C@]4(C)[C@H]3CC[C@@]21C | – | 223.05 | Non-toxic | 10.11 | 14.58 | 6.72 | 6.767 | -8.07 | 21.311 | 932.988 | 4.861 | 93 | 13.5 | – | 64
C[C@]12CCC(C#N)=CC1=CC[C@@H]1[C@@H]2CC[C@@]2(C)[C@H]1CCC(=O)N2CCC#N | – | – | – | – | – | – | – | – | – | – | – | 0 | 9.9 | – | –
CCN1C(=O)CC[C@H]2[C@@H]3CC=C4C=C(C(=O)O)CC[C@]4(C)[C@H]3CC[C@@]21C | 7.66 | 151.015 | Non-toxic | 17.25 | 19.32 | 39.35 | 5.409 | 28.37 | 15.574 | 1128.214 | 2.91 | 32.3 | 100 | 100 | –
CCOC(=O)CCN1C(=O)CC[C@H]2[C@@H]3CC=C4C=C(C(=O)O)CC[C@]4(C)[C@H]3CC[C@@]21C | 7.58 | 136.605 | Non-toxic | 25.41 | 37.55 | 33.86 | 15.618 | 28.75 | 17.522 | 1075.498 | 3.542 | 8.5 | 100 | 100 | –
C[C@]12CC[C@H]3[C@@H](CC=C4C=C(C(=O)O)CC[C@@H]43)[C@@H]1CCC2=O | 6.67 | 167.37 | Non-toxic | 29.88 | 34.8 | 22.56 | 22.992 | 15.62 | 15.019 | 926.533 | 3.078 | 82.1 | 100 | 89.5 | –
C[C@]12CCC(C#N)=CC1=CC[C@@H]1[C@@H]2CC[C@@]2(C)[C@H]1CCC(=O)N2C(=O)c1ccccc1 | – | – | – | – | – | – | – | – | – | – | – | 0 | 11.4 | – | –
